In article PMC3553303 (Biochemical pharmacology, 2012):

Columns and labels:
FPR2 [1] = biological target: T1, FPR2 (Homo sapiens, UniProt P25090); assay: Ca2+ mobilization in FPR2-HL-60 cells; type: cell-based; conditions: percentage of the response induced by 5 nM WKYMVM
T1 sequence (P25090 1-351): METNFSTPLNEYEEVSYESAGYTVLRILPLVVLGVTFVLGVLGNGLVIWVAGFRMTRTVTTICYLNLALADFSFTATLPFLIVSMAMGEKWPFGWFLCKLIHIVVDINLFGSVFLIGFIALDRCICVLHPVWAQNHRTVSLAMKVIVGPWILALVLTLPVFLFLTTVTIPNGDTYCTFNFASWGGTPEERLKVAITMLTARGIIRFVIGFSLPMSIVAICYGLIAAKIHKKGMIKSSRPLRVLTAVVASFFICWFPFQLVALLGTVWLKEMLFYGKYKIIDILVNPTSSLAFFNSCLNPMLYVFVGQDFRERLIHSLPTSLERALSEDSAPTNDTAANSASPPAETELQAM

human neutrophils = assay: Neutrophil chemotaxis assay; type: cell-based; conditions: read-out: Neutrophils Chemotaxis EC50, N.A. = non-active
FPR2 [2] = biological target: T1, FPR2; assay: PathHunter β-arrestin recruitment, FPR2-CHO-K1 cells; type: cell-based; conditions: read-out: β-arrestin recruitment EC50
In short: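 The assay used the PathHunter enzyme-fragment complementation format in FPR2-transfected CHO-K1 cells. Thawed cells were plated at 5000/well in the kit medium and held 48 h at 37 °C with 5% CO2. Test compound was serially diluted at constant DMSO and added for 90 min at 37 °C, then detection reagent for 60 min at room temperature. Chemiluminescence was read.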

FPR1 [3] = biological target: T2, FPR1 (Homo sapiens, UniProt P21462); assay: Ca2+ mobilization in FPR1-HL-60 cells; type: cell-based; conditions: percentage of the response induced by 5 nM fMLF
T2 sequence (P21462 1-350): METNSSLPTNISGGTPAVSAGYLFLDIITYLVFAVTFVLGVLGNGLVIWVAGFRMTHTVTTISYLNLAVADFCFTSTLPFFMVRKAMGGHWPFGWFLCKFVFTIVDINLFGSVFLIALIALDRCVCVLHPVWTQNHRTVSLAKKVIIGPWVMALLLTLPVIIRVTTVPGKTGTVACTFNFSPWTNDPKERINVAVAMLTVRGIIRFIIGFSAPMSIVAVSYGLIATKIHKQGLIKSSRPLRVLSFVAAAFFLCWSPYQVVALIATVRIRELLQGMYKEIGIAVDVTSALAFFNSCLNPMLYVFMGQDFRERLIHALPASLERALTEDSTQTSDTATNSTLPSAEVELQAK

FPR1 [4] = biological target: T2, FPR1; assay: PathHunter β-arrestin recruitment, FPR1-CHO-K1 cells; type: cell-based; conditions: read-out: β-arrestin recruitment EC50
bombesin receptor (BB2) = bombesin receptor (BB2) (Homo sapiens, UniProt P30550); type: binding; conditions: read-out: Ki, displacement of [125I][Tyr4]bombesin; PC3 cells
bombesin receptor (BB2), sequence (P30550 whole entry): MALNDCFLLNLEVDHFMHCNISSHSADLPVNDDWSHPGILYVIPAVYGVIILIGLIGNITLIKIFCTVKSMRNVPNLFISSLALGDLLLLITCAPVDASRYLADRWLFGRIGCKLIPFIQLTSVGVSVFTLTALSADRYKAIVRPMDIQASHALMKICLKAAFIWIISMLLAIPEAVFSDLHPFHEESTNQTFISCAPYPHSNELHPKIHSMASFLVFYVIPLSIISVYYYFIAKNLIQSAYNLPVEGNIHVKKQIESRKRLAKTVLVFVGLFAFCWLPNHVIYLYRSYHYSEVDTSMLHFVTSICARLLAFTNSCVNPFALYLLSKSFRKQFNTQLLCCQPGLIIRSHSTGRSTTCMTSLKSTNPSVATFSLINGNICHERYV

C[C@@](Cc1c[nH]c2ccccc12)(NC(=O)Nc1ccc([N+](=O)[O-])cc1)C(=O)NCC1(c2ccccn2)CCCCC1 [PD168368]
Ca2+ Mobilization in HL-60 cells FPR2 Efficacy (FPR2 [1]): 75% | EC50 (human neutrophils): 700 ± 150 nM | EC50 (FPR2 [2]): 11.1 ± 2.8 µM

COc1ccc(C2(CNC(=O)[C@](C)(Cc3c[nH]c4ccccc34)NC(=O)Nc3ccc([N+](=O)[O-])cc3)CCCCC2)nc1 [PD176252]
Ca2+ Mobilization in HL-60 cells FPR1 Efficacy (FPR1 [3]): 100% | Ca2+ Mobilization in HL-60 cells FPR2 Efficacy (FPR2 [1]): 90% | EC50 (human neutrophils): 810 ± 220 nM | EC50 (FPR1 [4]): 3.8 ± 1.1 µM | EC50 (FPR2 [2]): 8.8 ± 2 µM | Ki (bombesin receptor (BB2)): 66 nM
